Experiment [1] has as its system Pseudomonas aeruginosa. In words: Antimicrobial activity against Pseudomonas aeruginosa ATCC 27853 at 200 ug after overnight incubation by disk-diffusion method. The class given is functional. The settings on record: for zone of inhibition at 200 µg/disc: read-out: DIZ. Put shortly: (§1)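 Bacterial suspension spread over a Mueller–Hinton agar surface. 6 mm paper disks each loaded with 200 µg of compound dissolved in DMSO were placed on the agar. Plates were incubated overnight at 37 °C, and inhibition zone diameters were measured with a ruler in mm.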

The test system of experiment [2] is Staphylococcus aureus. In words: Antimicrobial activity against Staphylococcus aureus ATTC-25923 at 200 ug after overnight incubation by disk-diffusion method. The format is functional. The settings on record: for zone of inhibition at 200 µg/disc: read-out: DIZ. Put shortly:
as §1
Background: A growth-free zone around the sample is the usual read-out of agar diffusion tests.

Experiment [3] concerns Salmonella typhimurium. In words: Antimicrobial activity against Salmonella typhimurium ATCC 07095 at 200 ug after overnight incubation by disk-diffusion method. The class given is functional, Salmonella enterica subsp. enterica serovar Typhimurium. The conditions noted are these: for zone of inhibition at 200 µg/disc: Salmonella enterica, read-out: DIZ; for diameter of the inhibition zone (DIZ): Salmonella enterica subsp. enterica serovar Typhimurium. Put shortly: as §1

The test system of experiment [4] is Escherichia coli. In words: Antimicrobial activity against Escherichia coli ATTC-25922 at 200 ug after overnight incubation by disk-diffusion method. The class given is functional. The settings on record: for zone of inhibition at 200 µg/disc: read-out: DIZ. Put shortly:
as §1

Experiment [5] concerns Salmonella typhimurium. In words: Antimicrobial activity against Salmonella typhimurium ATCC 07095 after 1 day by agar dilution method. The format is functional, Salmonella enterica subsp. enterica serovar Typhimurium. The settings on record: Salmonella enterica, ATCC 07095, 24 h. The gist of the method:
(§2)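 Inoculum was an overnight broth culture diluted to about 10^6 cell/mL. MIC (µg/mL) was determined by a standardized agar dilution technique after 1 day of exposure.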

For experiment [6], the system named is Pseudomonas aeruginosa. In words: Antimicrobial activity against Pseudomonas aeruginosa ATCC 27853 after 1 day by agar dilution method. The class given is functional. The settings on record: ATCC 27853, 24 h. Put shortly:
as §2
In general terms: Agar dilution tests growth on a series of plates holding different concentrations.

Experiment [7] relates to Staphylococcus aureus. In words: Antimicrobial activity against Staphylococcus aureus ATTC-25923 after 1 day by agar dilution method. The format is functional. The settings on record: ATTC-25923, 24 h. Put shortly:
as §2

Experiment [8] deals with Escherichia coli. In words: Antimicrobial activity against Escherichia coli ATTC-25922 after 1 day by agar dilution method. The format is functional. The conditions noted are these: ATTC-25922, 24 h. The gist of the method:
as §2

The subject of experiment [9] is Salmonella typhimurium. In words: Antimicrobial activity against Salmonella typhimurium ATCC 07095 at 100 ug after overnight incubation by disk-diffusion method. The settings on record: Salmonella enterica subsp. enterica serovar Typhimurium. The class given is functional, organism-based.
For experiment [10], the system named is Staphylococcus aureus. In words: Antimicrobial activity against Staphylococcus aureus ATTC-25923 at 100 ug after overnight incubation by disk-diffusion method. The class given is functional, organism-based.
Experiment [11] deals with Escherichia coli. In words: Antimicrobial activity against Escherichia coli ATTC-25922 at 100 ug after overnight incubation by disk-diffusion method. The format is functional, organism-based.

These results are taken from ChEMBL document CHEMBL2331384, “Synthesis, crystal structure and antibacterial activity of new highly functionalized ionic compounds based on the imidazole nucleus” (2013).

The source made the active and inactive calls. The rule behind the calls is not given here.

`Cc1n(C)c(Br)c(Br)[n+]1CC(=O)c1ccccc1.[Br-]`: the zone of inhibition at 200 µg/disc in [1] stood at 9 mm; in experiment [2], 7 mm; in experiment [3], 7 mm; in experiment [4], 9 mm. Further, the MIC was over 250 µg/mL in experiment [5], 150 µg/mL in experiment [6], over 250 µg/mL in experiment [7] and 12.5 µg/mL in experiment [8].

In the case of `CCOC(=O)C[n+]1cn(C)c(I)c1I.[Br-]`, the zone of inhibition at 200 µg/disc in experiment [1] amounted to 9 mm. The “diameter of the inhibition zone (DIZ)” value in [2], in [3] and in experiment [4] was “inactive” each time. Besides, the MIC in experiment [5] is 50 µg/mL; in experiment [6], 6.2 µg/mL; in [7], 250 µg/mL; in experiment [8], 6.2 µg/mL.

For SPIRAMYCIN, the zone of inhibition is 9 mm in experiment [9], 22 mm in experiment [10] and 9 mm in experiment [11].

Turning to `CCOC(=O)C[n+]1c(Br)c(Br)n(C)c1-c1ccccc1.[Br-]`, the zone of inhibition at 200 µg/disc in experiment [1] worked out at 7 mm; in experiment [2] it was 9 mm; in [3], 7 mm. Moreover, the “diameter of the inhibition zone (DIZ)” value in experiment [4] was “inactive”. Moreover, the MIC in experiment [5] was 25 µg/mL; in [6], 25 µg/mL; in experiment [7] it was over 250 µg/mL; in experiment [8], 50 µg/mL.

For the molecule `Cn1c(Br)c(Br)[n+](CC(=O)c2ccccc2)c1-c1ccccc1.[Br-]`, the zone of inhibition at 200 µg/disc amounted to 8 mm in [1], 12 mm in [2], 7 mm in [3] and 9 mm in experiment [4]. For the same molecule, the MIC in [5] amounted to 150 µg/mL; in experiment [6], 50 µg/mL; in experiment [7] it was 250 µg/mL; in experiment [8], 50 µg/mL.

For `Cn1c[n+](CC(=O)c2ccccc2)c(I)c1I.[Br-]`, the zone of inhibition at 200 µg/disc in experiment [1] was found to be 8 mm; in experiment [2] it was 15 mm; in experiment [3], 9 mm; in experiment [4] it was 12 mm. The MIC in experiment [5] is 12.5 µg/mL; in experiment [6], 25 µg/mL; in experiment [7], 250 µg/mL; in [8], 25 µg/mL.

`CCOC(=O)C[n+]1c(I)c(I)n(C)c1C.[Br-]`: the zone of inhibition at 200 µg/disc in [1] worked out at 9 mm. Besides, the “diameter of the inhibition zone (DIZ)” value in experiment [2], in [3] and in experiment [4] was “inactive” each time. Moreover, the MIC in experiment [5] was over 250 µg/mL; in experiment [6] it was 25 µg/mL; in experiment [7], over 250 µg/mL; in experiment [8] it was 25 µg/mL.

With `Cn1c(Br)c(Br)[n+](CC(=O)c2ccccc2)c1CO.[Br-]`, the zone of inhibition at 200 µg/disc in experiment [1] came out at 9 mm; in [2] it was 7 mm; in [4], 7 mm. In [3], the “diameter of the inhibition zone (DIZ)” value is “inactive”. Also, the MIC was over 250 µg/mL in experiment [5], 50 µg/mL in experiment [6], over 250 µg/mL in experiment [7] and 25 µg/mL in experiment [8].

With `Cn1c[n+](CC(=O)c2ccccc2)cc1[N+](=O)[O-].[Br-]`, the zone of inhibition at 200 µg/disc in experiment [1] is 9 mm. The “diameter of the inhibition zone (DIZ)” value in [2], in experiment [3] and in [4] was “inactive” each time. For the same molecule, the minimum inhibitory concentration (MIC) is 12.5 µg/mL in experiment [5], 12.5 µg/mL in experiment [6], over 250 µg/mL in experiment [7] and 12.5 µg/mL in experiment [8].

For the molecule `CCOC(=O)C[n+]1c(Br)c(Br)n(C)c1CO.[Br-]`, the zone of inhibition at 200 µg/disc in [1] and in [4] was 7 mm in each case. The “diameter of the inhibition zone (DIZ)” value in [2] and in experiment [3] was “inactive” in each case. Further, the minimum inhibitory concentration (MIC) was over 250 µg/mL in [5], 25 µg/mL in experiment [6], over 250 µg/mL in experiment [7] and 150 µg/mL in [8].

`Cc1n(C)c([N+](=O)[O-])c[n+]1CC(=O)c1ccccc1.[Br-]`: the zone of inhibition at 200 µg/disc came to 10 mm in experiment [1], 9 mm in [2], 7 mm in experiment [3] and 9 mm in experiment [4]. In addition, the MIC was 50 µg/mL in experiment [5], over 250 µg/mL in experiment [6], over 250 µg/mL in experiment [7] and 50 µg/mL in experiment [8].

`CCOC(=O)C[n+]1c(Br)c(Br)n(C)c1C.[Br-]`: the “diameter of the inhibition zone (DIZ)” value in experiment [1], in experiment [3] and in experiment [4] was “inactive” in each case. In addition, the zone of inhibition at 200 µg/disc in experiment [2] is 10 mm. In addition, the minimum inhibitory concentration (MIC) in [5] was over 250 µg/mL; in experiment [6] it was 250 µg/mL; in experiment [7] it was over 250 µg/mL; in experiment [8], 25 µg/mL.

On to `Cc1n(C)c(I)c(I)[n+]1CC(=O)c1ccccc1.[Br-]`, for which the zone of inhibition at 200 µg/disc came out at 9 mm in experiment [1], 15 mm in [2], 8 mm in experiment [3] and 9 mm in experiment [4]. Besides, the MIC in experiment [5] is 25 µg/mL; in experiment [6] it was 12.5 µg/mL; in experiment [7], over 250 µg/mL; in [8] it was 12.5 µg/mL.

In general, MIC refers to the least concentration at which growth counts as inhibited. A low value points to greater potency.
